FLuc act counter – FLuc activators, initial screening, artefact control for FLuc-dependent activation tests, biochemical, ATPlite luminescence; ATPlite luciferase biochemical, 10 min; 0 = ATP-free wells, 1 = DMSO control; 200,000 tested, under 10 active; activation factor at 10 µM;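 active = luciferase activation factor, scaled between plate controls, of at least 2 with compound at 10 µM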
Target sequence (P08659 whole entry, looked up): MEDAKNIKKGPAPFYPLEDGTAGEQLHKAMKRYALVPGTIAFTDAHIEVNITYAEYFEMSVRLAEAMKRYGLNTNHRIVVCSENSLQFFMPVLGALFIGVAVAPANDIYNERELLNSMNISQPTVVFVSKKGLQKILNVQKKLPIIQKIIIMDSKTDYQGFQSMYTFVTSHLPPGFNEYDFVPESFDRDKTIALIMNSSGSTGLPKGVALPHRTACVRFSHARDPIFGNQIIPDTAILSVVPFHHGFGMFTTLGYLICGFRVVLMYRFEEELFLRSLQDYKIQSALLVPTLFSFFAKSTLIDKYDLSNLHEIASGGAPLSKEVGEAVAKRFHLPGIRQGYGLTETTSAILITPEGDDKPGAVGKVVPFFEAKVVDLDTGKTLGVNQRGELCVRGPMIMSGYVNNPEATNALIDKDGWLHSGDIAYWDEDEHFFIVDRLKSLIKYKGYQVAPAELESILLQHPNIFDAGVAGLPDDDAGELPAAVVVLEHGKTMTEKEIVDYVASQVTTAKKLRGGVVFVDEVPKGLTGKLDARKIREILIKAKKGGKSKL
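Material: Luciferase/luciferin reagent mix; Doses: test compounds dosed from 2 mM stocks in 100% DMSO; Schedule: 10 min incubation after luciferase reagent addition, room temperature; Measured by: luminescence from luciferase reaction; Read-out: luminescence gain marking luciferase activators.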
C8 TRAIL sens – viability loss with TRAIL in NB7+C8 cells, primary screen, TRAIL sensitizer project, cell-based, ATPlite luminescence | inhibition (viability loss, TRAIL sensitization), % at 10 µM | hit rate 1% among 360,000 | AID 624354, 2012;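 active = compounds causing at least 50% loss of cell viability in the single-dose screen, relative to plate controls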
FLuc inhib CS – firefly luciferase enzyme inhibitors, primary screen, artefact control for luciferase-based inhibitor screens, biochemical, luminescence, ATPLite; Luciferin 4-monooxygenase (Photinus pyralis), P08659; inhibition, % at 10 µM; hit rate 1.5% among 200,000; 10 min;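 active = inhibition above about 50% when tested at 10 µM, limit read from the data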
PPC-1+TRAIL kill – compounds killing PPC-1 cancer cells with TRAIL present, primary screen, TRAIL potentiator project, ATPLite luminescence, uHTS; PPC-1 cells + TRAIL, ATPLite viability luminescence; cell killing (% activity), % at 4 µM or 5 µM; hit rate 0.41% among 220,000; AID 1443, 2008;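 active = cell killing above 50% in the first pass at 4 µM, then a duplicate retest at 5 µM averaging 50% or more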
A number is an active result; - = inactive; . = no result given. Compounds with a hit are over-represented: about 1.6% of the library has one in this group of screens.

SMILES | FLuc act counter | C8 TRAIL sens | FLuc inhib CS | PPC-1+TRAIL kill
O=C(Nc1ccccc1)Nc1cc(Cl)cc(Cl)c1 | - | - | - | -
CCc1ccc2oc(-c3cc(N)ccc3O)nc2c1 | - | 65.4 | 88.3 | -
O=C(NNc1cccc(Cl)n1)Nc1ccccc1F | - | - | - | -
CC(C)(C)n1cnc2cc(NC(=O)c3cccs3)ccc21 | - | - | 71 | -
CCOc1cc(C(=O)CCC(=O)OCC(=O)Nc2ccc(F)cc2)ccc1O | . | - | . | .
CCOC(=O)CC1NC(=O)c2ccccc21 (configuration not stated) | - | - | - | -
CC(=O)Oc1ccc(Oc2ccc(-c3noc(C)n3)cc2)cc1 | - | - | - | -
N/C(=N\OC(=O)c1ccc(Cl)c(Cl)c1)c1cccnc1 | - | 83.1 | - | -
Cc1cc(O)c(C(=O)/C=C/c2ccc(Cl)cc2)c(=O)o1 | . | 69.5 | . | .
Cc1ccc(N2C(N)=NC(N)=NC2(C)C)c(C)c1 | - | 72 | - | -
OCC1CCCN(C(=S)Nc2ccc(Oc3ccccc3)cc2)C1 (configuration not stated) | - | - | - | -
O=C(COc1ccc2ccccc2c1Br)Nc1ncn[nH]1 | - | 62.1 | - | -
Cc1ccc(NC(=O)Cn2c(O)c(N=NC(=O)c3cc4ccccc4cc3O)c3ccccc32)cc1 | - | 70 | - | -
Cc1noc(C)c1C(=O)Nc1nc2ccc(S(C)(=O)=O)cc2s1 | . | 54 | . | .
COC(=O)c1ccc(NC(=S)NCC2CC2)cc1 | - | - | - | .
O=C(Nc1ccccc1NC(=O)c1csnn1)c1csnn1 | - | - | - | -
c1ccc2c(c1)OCC(c1nn3c(Cn4nnc5ccccc54)nnc3s1)O2 (configuration not stated) | - | - | - | -
c1ccc(-c2cc(-c3ccccc3)on2)cc1 | . | - | . | -
C=CCc1c(C)nc(-c2ccccc2)nc1N/N=C/c1ccncc1 | - | - | 52.8 | -
COc1cccc(NC(=O)c2ccc(NC(=O)C3CC(=O)OC34CCCCC4)cc2)c1 (configuration not stated) | - | - | - | -
C=CCN=C1NN=C(c2cc(C)n(CC=C)c2C)CS1 | - | 51.5 | 92.5 | -
O=C1CCCCC(=O)[C@H](OC(=O)c2ccccc2)C[C@H](c2ccccc2)O1 | . | 67 | . | .
O=C(O/N=C(\c1ccccc1)c1ccncc1)c1ccccc1Cl | - | - | - | -
NC(=O)c1ccsc1NC(=O)c1cccs1 | . | - | . | .
Cc1c(NC(=O)CSc2nncc3ccccc23)c(=O)n(-c2ccccc2)n1C | - | - | - | -
SMILES | FLuc act counter | C8 TRAIL sens | FLuc inhib CS | PPC-1+TRAIL kill
O=C(Oc1ccc2ccccc2c1Cl)N1CCCC1 | - | - | - | -
CCCNc1ncnc2c1cnn2-c1ccc(OC)cc1 | - | . | - | .
OCC1OC(n2ccc3c(NO)ncnc32)C(O)C1O (configuration not stated) | . | 92 | . | .
O=[N+]([O-])c1ccc(CS(=O)c2ccccc2)cc1 (configuration not stated) | . | - | . | .
O=C1OCCC1Sc1nnc(-c2ccc3c(c2)OCO3)o1 (configuration not stated) | - | - | 60.0 | -
N/C(=N\OC(=O)c1ccc(Cl)cc1)c1ccn[nH]1 | . | 83.2 | . | .
COc1ccc(CCC(=O)Nc2cccc(Cl)c2)cc1 | - | - | - | -
Clc1ccc(CSc2ccc(-c3ccco3)nn2)cc1 | - | - | - | -
CCOC(=O)c1nn(-c2ccccc2)cc1O | . | - | . | -
CSc1ccccc1-c1nnc(-c2ccccc2)o1 | - | - | 64.2 | -
CC(=O)c1cccc(NC(=O)c2ccc3c(Cl)c4c(nc3c2)CCCC4)c1 | - | - | - | -
O=C(Nc1ccc(N2CCCC(O)C2)cc1)c1snc2c(=O)[nH]cnc12 (configuration not stated) | - | - | 65.5 | -
Cc1cc(C(=O)Cn2cc(C(F)(F)F)ccc2=O)c(C)n1-c1ccccc1 | - | - | - | -
COc1ccc(C=NNc2nc3ccccc3s2)cc1 | . | - | . | .
CCn1c(C)nc2cc(C(=O)N/N=C/c3ccccc3C)ccc21 | - | - | 53 | -
CSc1cccc(NC(=O)c2ccccn2)c1 | - | . | 51 | -
CCC(=O)Nc1ccc(C(=O)N/N=C/c2ccccc2[N+](=O)[O-])cc1 | - | - | - | -
CCn1cnc2cc(NC(=O)c3ccco3)ccc21 | - | - | 66 | -
COc1ccc(OCCC(=O)Nc2nccs2)cc1 | - | - | - | -
Cn1c(NCc2ccc(Cl)cc2)nc2ccccc21 | - | - | 50.9 | -
Cc1ccc(-c2nn(C)c(=O)c3ccccc23)cc1S(=O)(=O)NCCO | - | - | - | -
C=CCNc1ncnc2c1ncn2C1OC(CO)C(O)C1O (configuration not stated) | - | 57 | - | -
CC(=O)Nc1cccc(NC(=O)Nc2ccc(C(C)=O)cc2)c1 | - | - | - | -
c1ccc(CSc2ccc(-c3ccccn3)nn2)cc1 | - | - | 58 | -
Cc1ccc2nc(N3CCN(c4cccc(C)c4C)CC3)c3nnnn3c2c1 | - | - | - | -
SMILES | FLuc act counter | C8 TRAIL sens | FLuc inhib CS | PPC-1+TRAIL kill
COc1ccc2nc(NC(=O)c3cccc(N4C(=O)CCC4=O)c3)sc2c1 | . | 58 | . | .
Cn1c(SCCOc2ccccc2F)nc2ccccc2c1=O | - | - | - | -
CCCc1nc2c(=O)n(C)c(=O)nc-2n(C)n1 | - | 96 | - | -
Cc1ccc(C)c(NC(=O)C(Sc2cccc[n+]2[O-])c2ccccc2)c1 (configuration not stated) | - | - | - | -
O=C1C=CC2(C=C1)O[C@H](Cc1ccccc1)[C@@H](Cc1ccccc1)O2 | . | 95 | . | .
O=C1c2cccc3c([N+](=O)[O-])ccc(c23)C(=O)N1c1nccs1 | - | 53.0 | - | -

Screens (PubChem)
